Measurements gathered from unrelated publications.
Each line is one published result; the experiments were not run side by side.
Target: Serine/threonine-protein kinase D3 (PRKD3, Homo sapiens, UniProt O94806)
One construct used (O94806 1-890): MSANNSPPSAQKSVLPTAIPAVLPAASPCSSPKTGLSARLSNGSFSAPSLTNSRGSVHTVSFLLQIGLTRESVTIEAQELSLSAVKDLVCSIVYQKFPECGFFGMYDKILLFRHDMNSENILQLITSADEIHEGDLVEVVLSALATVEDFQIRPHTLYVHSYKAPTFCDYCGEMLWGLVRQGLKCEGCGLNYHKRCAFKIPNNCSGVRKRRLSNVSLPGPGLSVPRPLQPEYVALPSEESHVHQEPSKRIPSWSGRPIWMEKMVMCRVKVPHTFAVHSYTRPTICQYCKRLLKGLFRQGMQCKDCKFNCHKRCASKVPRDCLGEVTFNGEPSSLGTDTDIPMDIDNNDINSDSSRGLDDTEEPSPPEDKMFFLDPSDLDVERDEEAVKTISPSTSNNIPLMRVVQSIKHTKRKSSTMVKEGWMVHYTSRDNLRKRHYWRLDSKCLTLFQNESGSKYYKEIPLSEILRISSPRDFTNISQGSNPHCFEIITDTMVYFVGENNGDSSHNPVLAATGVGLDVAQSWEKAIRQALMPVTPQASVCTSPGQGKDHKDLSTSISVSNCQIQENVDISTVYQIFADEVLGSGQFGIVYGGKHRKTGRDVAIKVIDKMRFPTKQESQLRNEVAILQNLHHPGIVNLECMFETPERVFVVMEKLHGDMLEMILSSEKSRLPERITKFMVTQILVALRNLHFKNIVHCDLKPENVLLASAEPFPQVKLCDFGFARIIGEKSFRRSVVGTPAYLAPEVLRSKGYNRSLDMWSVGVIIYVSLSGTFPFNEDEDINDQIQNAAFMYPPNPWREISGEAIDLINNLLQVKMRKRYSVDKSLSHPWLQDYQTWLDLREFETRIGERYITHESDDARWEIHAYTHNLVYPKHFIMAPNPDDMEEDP

Compound	assay	test system	conditions	quantity	value
Nc1ncnc2occ(-c3ccc(NC(=O)Nc4cc(C(F)(F)F)ccc4F)cc3)c12	cell-free assay, inhibitor	–	20 µM	remaining signal	42%
COc1cc(Nc2c(C#N)cnc3cc(OCCCN4CCN(C)CC4)c(OC)cc23)c(Cl)cc1Cl	cell-free assay	–	0.5 µM	remaining signal	42.2%
O=C(NCc1ncc(C(F)(F)F)cc1Cl)c1ccc2c(c1)C1(CCS(=O)(=O)CC1)[C@H](C1CC1)N2S(=O)(=O)c1ccc(F)cc1	cell-free assay, competition with immobilised ligand	–	1 µM	remaining binding	100%
CCOc1cc(-c2nncn2C)ccc1Nc1ncc2cc(C)nc(NCC(C)(C)C)c2n1	enzyme activity, inhibitor, FRET	–	1 µM	inhibition	< 15%
Cn1c2c(Cl)c(Cl)ccc2c2cc[nH]c(=O)c21	thermal stability, DSF	–	10 µM	ΔTm	2.2 °C
Cc1ccc(C(=O)Nc2ccc(CN3CCN(C)CC3)c(C(F)(F)F)c2)cc1C#Cc1cnc2cccnn12	enzyme activity, inhibitor	–	23.5 nM	remaining activity	100%
CCN1CCN(Cc2ccc(NC(=O)c3ccc(C)c(Oc4ccnc5[nH]ccc45)c3)cc2C(F)(F)F)CC1	target engagement in cells, inhibitor, chemoproteomics	Huh-7	1 µM	inhibition	-12.7%
COc1cc2c(Nc3ccc(Br)cc3F)ncnc2cc1OCC1CCN(C)CC1	cell-free assay	–	0.5 µM	remaining signal	91.7%
Cc1ccc(C(=O)NCc2ccsc2)cc1C#Cc1cn(C(C)C)c2ncnc(N)c12	enzyme activity, inhibitor	–	1 µM	activity vs control	101%
CC(C)(O)[C@H]1CC[C@H](Nc2ccc3ncc(-c4cccc(C(F)(F)F)c4)n3n2)CC1	enzyme activity, inhibitor	–	1 µM	remaining activity	91.2%
Cc1nc(Cc2cccc(C(F)(F)F)c2)sc1-c1ccc(C(N)=O)nc1	cell-free assay, competition with immobilised ligand	–	1 µM	remaining binding	97%
N#CCCc1ccc2c(c1)-c1[nH]c3ccc([N+](=O)[O-])cc3c1CC(=O)N2	cell-free assay	–	0.5 µM	remaining signal	84%
CN1CCC2(CC1)NC(=O)c1c(c3ccc(Cl)c(Cl)c3n1C)C2C#N (racemic)	thermal stability, DSF	–	10 µM	ΔTm	2 °C
O=C(Nc1cnn(-c2csc(C(=O)NC3COC3)c2)c1)Nc1c(F)cccc1Cl	enzyme activity, inhibitor	–	5 µM	remaining activity	105%
COCCOc1nc(-c2ccc(Cl)nc2)nc2c1CN(C(=O)c1ncn3ccccc13)CC2	cell-free assay, competition with immobilised ligand	–	0.1 µM	remaining binding	94%
CC(C)(C)c1nc(-c2cccc(NS(=O)(=O)c3c(F)cccc3F)c2F)c(-c2ccnc(N)n2)s1	enzyme activity, inhibitor, radiometric	–	1 µM	remaining activity	100%
CSc1cccnc1N1CCN(Cc2nc3ccccc3[nH]2)CC1	cell-free assay, competition with immobilised ligand	–	1 µM	remaining binding	100%
Cn1c2c(c3ccc(Cl)c(Cl)c31)C(C#N)C(C)(C)NC2=O (stereo not drawn)	thermal stability, DSF	–	10 µM	ΔTm	1.9 °C
CN(C)CC#Cc1ccc(OCCCc2sc(N3CCc4cccc(C(=O)Nc5nc6ccccc6s5)c4C3)nc2C(=O)O)c(F)c1	cell-free assay, competition with immobilised ligand	–	1 µM	remaining binding	93%
CN1CC(Oc2cnc(C#N)cc2-c2ccn3nc(NC(=O)C4CC4)cc3c2)C1	enzyme activity, inhibitor	–	1 µM	inhibition	-13%
O=C(NC[C@@H]1[C@H]2CN(C(=O)OCc3cc(C(F)(F)F)cc(C(F)(F)F)c3)C[C@@H]12)c1ccc2[nH]nnc2c1	cell-free assay, competition with immobilised ligand	–	1 µM	remaining binding	83%
COc1cc2ncnc(Nc3ccc(Oc4ccccc4)cc3C)c2cc1OC	enzyme activity, inhibitor	–	1 µM	inhibition	10%
CC(C)CC(=O)N1CCc2nc(-c3ccc(Br)cc3)nc(N(C)Cc3ccccc3)c2C1	cell-free assay, competition with immobilised ligand	–	0.1 µM	remaining binding	100%
c1ccc(CNc2nc(N3CCOc4ccccc43)nc3c2CCCC3)cc1	target engagement in cells, inhibitor, chemoproteomics	–	20 mM	inhibition	2.8%
